From paper PMC9934649 (bioRxiv, 2023) come the findings set out here.

pIC50: −log10 of the molar value. Entries after “also recorded” stand apart in the source; their conditions may differ.

In one test the target is T1, WT human CDKL5 (Homo sapiens, UniProt O76039).
T1 sequence (O76039 1-960): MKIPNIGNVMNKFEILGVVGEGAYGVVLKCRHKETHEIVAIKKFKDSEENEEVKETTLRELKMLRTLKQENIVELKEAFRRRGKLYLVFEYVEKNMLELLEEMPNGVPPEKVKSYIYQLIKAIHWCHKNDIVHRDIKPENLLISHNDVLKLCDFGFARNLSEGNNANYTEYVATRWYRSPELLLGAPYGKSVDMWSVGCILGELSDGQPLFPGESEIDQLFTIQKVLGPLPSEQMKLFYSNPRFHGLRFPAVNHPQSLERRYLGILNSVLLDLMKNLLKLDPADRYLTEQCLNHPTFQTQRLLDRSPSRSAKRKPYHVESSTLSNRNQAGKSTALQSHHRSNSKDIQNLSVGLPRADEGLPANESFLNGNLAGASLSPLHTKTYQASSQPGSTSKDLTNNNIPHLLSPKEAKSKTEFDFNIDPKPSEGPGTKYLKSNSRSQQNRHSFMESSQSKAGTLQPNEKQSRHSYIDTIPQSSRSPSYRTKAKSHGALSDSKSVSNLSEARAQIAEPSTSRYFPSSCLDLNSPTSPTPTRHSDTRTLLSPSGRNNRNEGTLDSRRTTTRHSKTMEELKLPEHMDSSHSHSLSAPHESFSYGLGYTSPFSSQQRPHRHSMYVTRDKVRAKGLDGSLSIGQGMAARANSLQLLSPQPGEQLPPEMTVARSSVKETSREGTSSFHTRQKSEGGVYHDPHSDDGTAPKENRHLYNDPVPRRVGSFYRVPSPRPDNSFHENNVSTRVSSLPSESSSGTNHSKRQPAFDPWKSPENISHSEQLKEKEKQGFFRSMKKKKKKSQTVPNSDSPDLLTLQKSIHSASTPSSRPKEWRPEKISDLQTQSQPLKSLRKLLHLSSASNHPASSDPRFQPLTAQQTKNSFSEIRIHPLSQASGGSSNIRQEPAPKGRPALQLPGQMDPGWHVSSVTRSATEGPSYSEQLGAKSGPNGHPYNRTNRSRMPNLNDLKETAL
The test is described as follows: CDKL5 in vitro kinase assay. In kind it is biochemical. To be noted: 10 or 100 nM compound, 50 µM ATP, vs untreated WT CDKL5. The method in brief:
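FLAG-tagged WT human CDKL5, with a K42R kinase-dead control, was made by HeLa-lysate in vitro translation and purified on cobalt spin columns. Enzyme plus myelin basic protein substrate was incubated in kinase buffer with or without 50 µM ATP at 30 °C for 30 min, with test compound at 10 or 100 nM or DMSO. Read by ADP-Glo. Triplicate; one-way ANOVA with Dunnett's test.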

A further test deals with CDKL5 expression. The test can be described thus: Western blot of CDKL5 expression in rat primary cortical neurons. To be noted: 1 hour treatment. The class given is cell-based. A digest of the protocol: (§1)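 Cortical neurons were taken from E18.5 Long Evans rat embryos (trypsin 0.25%, 15 min, 37 °C) and plated at 300,000/well on poly-D-lysine/laminin. At DIV11–14, cells were given 5 nM–5 µM test compound or DMSO for 1 h at 37 °C. Lysates were immunoblotted with ECL detection. pEB2 S222 was normalised to total EB2, pβ-catenin to total β-catenin, and CDKL5 to tubulin.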
On the technique in general: A western blot detects proteins with antibodies after separation by electrophoresis.

The next test has as its system S222 EB2 phosphorylation. The test can be described thus: Western blot of S222 EB2 phosphorylation in rat primary cortical neurons. In kind it is cell-based. To be noted: 1 hour, 5 nM, 50 nM, 500 nM or 5 µM. The method in brief: as §1
In a further test the target is T2, CDKL5 kinase domain (Homo sapiens, UniProt O76039, T169D/Y171E).
T2 sequence (O76039 1-303 T169D/Y171E): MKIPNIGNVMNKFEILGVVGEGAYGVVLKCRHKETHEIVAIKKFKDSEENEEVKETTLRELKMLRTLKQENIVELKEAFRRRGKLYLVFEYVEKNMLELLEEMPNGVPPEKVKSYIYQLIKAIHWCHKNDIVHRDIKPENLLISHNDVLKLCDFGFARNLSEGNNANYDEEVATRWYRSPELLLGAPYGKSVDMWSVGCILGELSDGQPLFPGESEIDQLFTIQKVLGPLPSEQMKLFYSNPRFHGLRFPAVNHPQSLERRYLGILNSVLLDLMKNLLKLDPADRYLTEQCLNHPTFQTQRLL
The test is described as follows: Thermal shift assay. The class given is binding. The note with it: all concentrations evaluated (12.5, 25, or 50 µM). A digest of the protocol: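 The CDKL5 kinase domain (construct boundaries of 4BGQ) was used at 4 µM in 10 mM HEPES-NaOH pH 7.4, 500 mM NaCl with 5× SYPRO Orange. It was incubated with test compound at 12.5, 25 or 50 µM. Fluorescence was recorded on a real-time PCR instrument to derive melting-temperature shifts.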

In test [1] the target is T3, CDKL5 (Homo sapiens, UniProt O76039).
T3 sequence (O76039 1-960): T1 sequence (O76039 1-960)
The test is described as follows: CDKL5 split luciferase assay. In kind it is binding. The note with it: compound 2 vs compound 4. A digest of the protocol:
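Luminescence-based competition binding assay: test compound displaces an active-site-dependent probe from CDKL5. Run as 12-point dose–response in duplicate to give IC50 values.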

In test [2] the test system is S33/37/T41 β-Catenin phosphorylation. The class given is cell-based. To be noted: rat primary cortical neurons, 1 hour, dose-response. The method in brief:
as §1

The next test addresses GSK3α (Homo sapiens, UniProt P49840). The test can be described thus: GSK3α NanoBRET assay. In kind it is cell-based. To be noted: GSK3α NanoBRET IC50, tracer K8.
Test [3] addresses T3, CDKL5. The test is described as follows: CDKL5 NanoBRET in-cell target engagement assay. The class given is cell-based. In general terms: Bioluminescence resonance energy transfer reports proximity on the nanometre scale.
In a further test the target is GSK3β (Homo sapiens, UniProt P49841). The test is described as follows: GSK3β NanoBRET assay. In kind it is cell-based. The note with it: GSK3β NanoBRET IC50, tracer K8.
In a further test the test system is human motor neurons. The test can be described thus: Neuroprotection assay, ER stress induced by cyclopiazonic acid. In kind it is cell-based. The note with it: for Motor neuron survival in response to ER stress: cyclopiazonic acid, 72 hours, 0.16–10 µM; for Motor neuron survival at low concentrations compared with AT-7519: low concentrations (<200 nM). The method in brief:
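Motor neurons came from NCRM-1 iPSCs carrying a VAChT:TdTomato reporter, differentiated as embryoid bodies for 16 days. They were plated at 2000 cells/well on laminin/poly-ornithine in neurobasal medium with anti-mitotics, B-27, N-2 and GDNF, BDNF, IGF-1 and CNTF. After 48 h, cells were co-treated with cyclopiazonic acid and test compound (4-fold dilutions, 0.16–10 µM, triplicate wells) for 72 h. Calcein AM live cells were counted as % of DMSO-treated survivors.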

For a further test, the target named is DYRK1B (Homo sapiens, UniProt Q9Y463). The test can be described thus: Radiometric HotSpot kinase assay. The note with it: enzymatic IC50 values. The class given is biochemical. The method in brief:
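Window was taken from enzymatic IC50s. DYRK1B: radiometric HotSpot assay at ATP Km, 10-point dose–response. GSK3β: radiometric assay at ATP Km, 9-point dose–response.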

Sequence of GSK3β (P49841 whole entry): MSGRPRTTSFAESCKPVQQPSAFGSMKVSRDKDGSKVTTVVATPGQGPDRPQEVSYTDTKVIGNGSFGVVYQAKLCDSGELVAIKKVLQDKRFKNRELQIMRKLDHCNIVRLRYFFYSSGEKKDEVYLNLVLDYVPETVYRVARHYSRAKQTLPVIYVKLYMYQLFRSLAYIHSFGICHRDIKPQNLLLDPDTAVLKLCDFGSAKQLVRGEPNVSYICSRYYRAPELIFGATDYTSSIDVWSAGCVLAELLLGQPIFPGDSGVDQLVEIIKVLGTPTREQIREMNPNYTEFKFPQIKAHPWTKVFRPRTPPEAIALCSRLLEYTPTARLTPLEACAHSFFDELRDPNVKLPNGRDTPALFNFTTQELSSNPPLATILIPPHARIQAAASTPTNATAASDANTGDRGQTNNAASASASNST
Sequence of DYRK1B (Q9Y463 whole entry): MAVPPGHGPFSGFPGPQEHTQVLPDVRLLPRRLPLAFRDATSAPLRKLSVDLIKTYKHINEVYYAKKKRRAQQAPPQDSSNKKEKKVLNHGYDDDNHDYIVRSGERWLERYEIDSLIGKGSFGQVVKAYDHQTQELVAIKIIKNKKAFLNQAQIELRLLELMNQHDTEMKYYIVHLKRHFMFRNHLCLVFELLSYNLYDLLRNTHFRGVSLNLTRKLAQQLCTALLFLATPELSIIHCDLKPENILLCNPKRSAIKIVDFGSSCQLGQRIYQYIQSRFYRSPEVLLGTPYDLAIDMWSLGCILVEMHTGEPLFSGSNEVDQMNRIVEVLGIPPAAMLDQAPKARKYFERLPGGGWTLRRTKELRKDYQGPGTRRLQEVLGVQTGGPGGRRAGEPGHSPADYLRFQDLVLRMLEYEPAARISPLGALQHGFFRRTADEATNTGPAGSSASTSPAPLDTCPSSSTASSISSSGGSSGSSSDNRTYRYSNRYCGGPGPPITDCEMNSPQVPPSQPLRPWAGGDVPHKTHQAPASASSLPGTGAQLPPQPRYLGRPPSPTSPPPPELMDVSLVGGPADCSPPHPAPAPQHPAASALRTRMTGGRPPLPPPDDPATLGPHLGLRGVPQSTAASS
Sequence of GSK3α (P49840 whole entry): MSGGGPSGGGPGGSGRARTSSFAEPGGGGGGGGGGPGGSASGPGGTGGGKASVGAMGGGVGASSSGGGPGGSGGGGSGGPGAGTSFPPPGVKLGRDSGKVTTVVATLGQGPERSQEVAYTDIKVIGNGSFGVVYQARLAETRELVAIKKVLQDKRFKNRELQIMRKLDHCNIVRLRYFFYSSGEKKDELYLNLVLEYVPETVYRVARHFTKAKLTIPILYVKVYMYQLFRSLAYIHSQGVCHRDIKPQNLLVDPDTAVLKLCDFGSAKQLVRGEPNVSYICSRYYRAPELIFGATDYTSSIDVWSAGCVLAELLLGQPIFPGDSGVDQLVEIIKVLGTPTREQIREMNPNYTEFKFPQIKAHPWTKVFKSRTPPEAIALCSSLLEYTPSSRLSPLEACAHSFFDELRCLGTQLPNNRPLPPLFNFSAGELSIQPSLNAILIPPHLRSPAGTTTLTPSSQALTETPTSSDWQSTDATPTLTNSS

`CS(=O)(=O)CCNCc1ccc(-c2ccc3ncnc(Nc4ccc(OCc5cccc(F)c5)c(Cl)c4)c3c2)o1` [lapatinib, reference compound]: on WT human CDKL5, the “Effect on CDKL5 kinase activity” value is given as “No significant difference”.

As a reminder, the pIC50 is the IC50 on a negative log10 scale, so that one unit is a factor of ten. Turning to `O=C(Nc1c[nH]nc1C(=O)NC1CCNCC1)c1cc(F)cc(F)c1` [Compound 2, 4-(3,5-difluorobenzamido)-N-(piperidin-4-yl)-1H-pyrazole-3-carboxamide], the CDKL5 expression result in the test with CDKL5 expression was “not altered”. The “Phosphorylation of EB2 (S222)” value in the test with S222 EB2 phosphorylation is on record as “inhibited in a dose-dependent manner”. Besides, the “Change in melting temperature (ΔTm), CDKL5” value on CDKL5 kinase domain was more than 6 °C. The “Fold higher potency than compound 4 in split-luciferase CDKL5 assay” value at CDKL5 [1] is reported as approximately 130 fold. Besides, the “Phosphorylation of β-catenin (S33/37/T41)” value in [2] is “reduced in a dose-dependent manner”. The pIC50 was more than 7.52 at GSK3α, 8.34 against CDKL5 [3] and more than 7.52 against GSK3β. Further, the “Motor neuron survival in response to ER stress” value with human motor neurons is recorded as “neuroprotective; also recorded: promote survival of motor neurons”. The “Motor neuron survival at low concentrations compared with AT-7519” value with human motor neurons was “better promoted motor neuron survival than AT-7519”. The “Effect on CDKL5 kinase activity” value at WT human CDKL5 was “robust, dose-dependent inhibition”.

Consider `O=C(NC1CCNCC1)c1n[nH]cc1NC(=O)c1c(Cl)cccc1Cl` [AT-7519, N-(4-piperidinyl)-4-(2,6-dichlorobenzoylamino)-1H-pyrazole-3-carboxamide, reference compound], for which the “Motor neuron survival in response to ER stress” value in the test on human motor neurons is on record as “neuroprotective”.

Regarding `CCN1CCN(Cc2ccc(NC(=O)Nc3ccc(Oc4cc(NC)ncn4)cc3)cc2C(F)(F)F)CC1` [AST-487, reference compound], on WT human CDKL5, the “Effect on CDKL5 kinase activity” value was “robust, dose-dependent inhibition”.

Take `O=C(NCC1CCOCC1)c1n[nH]cc1NC(=O)c1c(F)cccc1F` [Compound 4, 4-(2,6-difluorobenzamido)-N-((tetrahydro-2H-pyran-4-yl)methyl)-1H-pyrazole-3-carboxamide]: in the test on CDKL5 expression, the CDKL5 expression result was “not altered”. Moreover, the “Phosphorylation of EB2 (S222)” value in the test on S222 EB2 phosphorylation is reported as “only at the highest concentration”. Also, the “Phosphorylation of β-catenin (S33/37/T41)” value in [2] is recorded as “reduced in a dose-dependent manner”. This compound also had a pIC50 at CDKL5 [3] of 5.36. Also, the “Fold less active than compound 2 in CDKL5 NanoBRET” value on CDKL5 [3] (compound 4 vs compound 2) is ~ 1000 ×. For the same compound, in the test on human motor neurons, the “Motor neuron survival in response to ER stress” value was “neuroprotective; also recorded: promote survival of motor neurons” and the “Motor neuron survival at low concentrations compared with AT-7519” value is “better promoted motor neuron survival than AT-7519”. Besides, the “Effect on CDKL5 kinase activity” value at WT human CDKL5 is on record as “No significant difference”. Besides, at DYRK1B, the “Selectivity window between GSK3β and DYRK1B, the next most potently inhibited kinase” value is recorded as 23 fold.
